# Data taken from ChEMBL document CHEMBL1124260, “Synthesis and antitumor activity of quaternary ellipticine glycosides, a series of novel and highly active antitumor agents” (1988).
# How the values were obtained:
# Mus musculus [1] = test: Number of survivors out of 6 ip implanted EAC leukemia mouse tested after 80 days at 10 mg/kg; assay type: functional; conditions: route intraperitoneal
# In short: (§1)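 Drug dissolved and diluted in saline just before use, given ip for 5 consecutive days starting 24 h after implant. Six mice per dose. Survivors counted at 80 days; ILS % taken from mean survival time of treated vs control mice.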
# Mus musculus [2] = test: Number of survivors out of 6 ip implanted EAC leukemia mouse tested after 80 days at 20 mg/kg; assay type: functional; conditions: route intraperitoneal; in short: as §1
# Mus musculus [3] = test: Number of survivors out of 6 ip implanted EAC leukemia mouse tested after 80 days at 40 mg/kg; assay type: functional; conditions: route intraperitoneal; in short: as §1
# Mus musculus [4] = test: Number of survivors out of 6 ip implanted L1210 leukemia in mouse after ip administration of 10 mg/kg after 80 days; assay type: functional; conditions: route intraperitoneal
# In short: (§2)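 Female BDF1 mice implanted ip with ascitic fluid holding 10^5 L1210 cells. Saline-dissolved drug given ip daily on days 1-5, starting 24 h after implant. Six mice per dose group, followed 80 days. Survivors/total counted at day 80; ILS % from mean survival time vs controls.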
# Mus musculus [5] = test: Number of survivors out of 6 ip implanted L1210 leukemia in mouse after ip administration of 20 mg/kg after 80 days; assay type: functional; conditions: route intraperitoneal; in short: as §2
# Mus musculus [6] = test: Effect on ip implanted sarcoma 180 by ip administration for 5 days at 20 mg/kg was measured as increase in mean life span; assay type: functional; conditions: Sarcoma-180, ip, 120 h, route intraperitoneal
# In short: (§3)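 Saline-dissolved drug was dosed ip daily for 5 consecutive days starting 24 h later. Readout was ILS % (mean survival time of treated vs control) over an 80-day observation.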
# Mus musculus [7] = test: Effect on ip implanted sarcoma 180 by ip administration for 5 days at 40 mg/kg was measured as increase in mean life span; assay type: functional; conditions: Sarcoma-180, ip, 120 h, route intraperitoneal; in short: as §3
# Mus musculus [8] = test: Antitumor activity against ip implanted L1210 leukemia in mouse after ip administration of 1.25 mg/kg for 5 days expressed as increase in mean life span; assay type: functional; conditions: 120 h, route intraperitoneal
# In short: (§4)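 Drug was dissolved in 0.9% NaCl, diluted just before use and given ip once daily for 5 consecutive days, starting 24 h after transplant. ILS % = mean survival time of treated vs control mice, observed for 80 days.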
# Mus musculus [9] = test: Number of survivors out of 6 ip implanted P388 leukemia in mouse after ip administration of 10 mg/kg after 80 days; assay type: functional; conditions: route intraperitoneal
# In short: (§5)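 P388 leukemia, 10^6 ascitic cells implanted ip in female BDF1 mice. Drug in saline given ip for 5 consecutive days from 24 h after transplant. Groups of six per dose level. Survivors/total recorded at the 80-day end of observation; ILS % from treated/control mean survival time.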
# Mus musculus [10] = test: Number of survivors out of 6 ip implanted P388 leukemia in mouse after ip administration of 20 mg/kg after 80 days; assay type: functional; conditions: route intraperitoneal; in short: as §5
# Mus musculus [11] = test: Number of survivors out of 6 ip implanted P388 leukemia in mouse after ip administration of 5 mg/kg after 80 days; assay type: functional; conditions: route intraperitoneal; in short: as §5
# Mus musculus [12] = test: Number of survivors out of 6 ip implanted sarcoma 180 leukemia mouse tested after 80 days at 40 mg/kg; assay type: functional; conditions: route intraperitoneal; in short: as §1
# Mus musculus [13] = test: Effect on ip implanted EAC by ip administration for 5 days at 10 mg/kg was measured as increase in mean life span; assay type: functional; conditions: 120 h, route intraperitoneal
# In short: (§6)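 Drug in 0.9% NaCl was given ip for 5 consecutive days from 24 h after inoculation. ILS % came from treated vs control mean survival time, followed for 80 days.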
# Mus musculus [14] = test: Antitumor activity against ip implanted L1210 leukemia in mouse after ip administration of 10 mg/kg for 5 days expressed as increase in mean life span; assay type: functional; conditions: Mus musculus, L1210, ip, 120 h, route intraperitoneal; in short: as §4
# Mus musculus [15] = test: Antitumor activity against ip implanted L1210 leukemia in mouse after ip administration of 20 mg/kg for 5 days expressed as increase in mean life span; assay type: functional; conditions: 120 h, route intraperitoneal; in short: as §4
# Mus musculus [16] = test: Antitumor activity against ip implanted L1210 leukemia in mouse after ip administration of 30 mg/kg for 5 days expressed as increase in mean life span; assay type: functional; conditions: Mus musculus, L1210, ip, 120 h, route intraperitoneal; in short: as §4
# Mus musculus [17] = test: Antitumor activity against ip implanted L1210 leukemia in mouse after ip administration of 40 mg/kg for 5 days expressed as increase in mean life span; assay type: functional; conditions: 120 h, route intraperitoneal; in short: as §4
# Mus musculus [18] = test: Antitumor activity against ip implanted L1210 leukemia in mouse after ip administration of 5 mg/kg for 5 days expressed as increase in mean life span; assay type: functional; conditions: Mus musculus, L1210, ip, 120 h, route intraperitoneal; in short: as §4
# Mus musculus [19] = test: Antitumor activity against ip implanted P388 leukemia in mouse after ip administration of 1.25 mg/kg for 5 days expressed as increase in mean life span; assay type: functional; conditions: 120 h, route intraperitoneal
# In short: (§7)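 Saline-dissolved drug was given ip daily for 5 consecutive days, beginning 24 h post-transplant. ILS % was calculated from treated vs control mean survival time over an 80-day observation period.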
# Mus musculus [20] = test: Antitumor activity against ip implanted P388 leukemia in mouse after ip administration of 10 mg/kg for 5 days expressed as increase in mean life span; assay type: functional; conditions: 120 h, route intraperitoneal; in short: as §7
# Mus musculus [21] = test: Antitumor activity against ip implanted P388 leukemia in mouse after ip administration of 20 mg/kg for 5 days expressed as increase in mean life span; assay type: functional; conditions: 120 h, route intraperitoneal; in short: as §7
# Mus musculus [22] = test: Antitumor activity against ip implanted P388 leukemia in mouse after ip administration of 40 mg/kg for 5 days expressed as increase in mean life span; assay type: functional; conditions: 120 h, route intraperitoneal; in short: as §7
# Mus musculus [23] = test: Antitumor activity against ip implanted P388 leukemia in mouse after ip administration of 5 mg/kg for 5 days expressed as increase in mean life span; assay type: functional; conditions: 120 h, route intraperitoneal; in short: as §7
# Mus musculus [24] = test: Number of survivors out of 6 ip implanted L1210 leukemia mouse, tested after 80 days at 30 mg/kg; assay type: functional; conditions: route intraperitoneal; in short: as §2
# Mus musculus [25] = test: Effect on ip implanted EAC by ip administration for 5 days at 20 mg/kg was measured as increase in mean life span; assay type: functional; conditions: 120 h, route intraperitoneal; in short: as §6
# Mus musculus [26] = test: Effect on ip implanted EAC by ip administration for 5 days at 40 mg/kg was measured as increase in mean life span; assay type: functional; conditions: 120 h, route intraperitoneal; in short: as §6
# Mus musculus [27] = test: Effect on ip implanted EAC by ip administration for 5 days at 5 mg/kg was measured as increase in mean life span; assay type: functional; conditions: 120 h, route intraperitoneal; in short: as §6
# Mus musculus [28] = test: Effect on ip implanted sarcoma 180 by ip administration for 5 days at 10 mg/kg was measured as increase in mean life span; assay type: functional; conditions: Sarcoma-180, ip, 120 h, route intraperitoneal; in short: as §3
# Mus musculus [29] = test: Inhibition of sc implanted syngeneic colon 38 carcinoma by ip administration at 20 mg/kg on 1, 3, 5, 7, 9 days measured as inhibition ratio; assay type: functional; conditions: route subcutaneous
# In short: (§8)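 Tumor homogenate (70 mg) implanted into the axillary region of female BDF1 mice. Drug dissolved in 0.9% NaCl and diluted with saline just before use, then given ip on days 1, 3, 5, 7 and 9. Tumor length and width were measured by caliper on day 20 after inoculation and converted to estimated weight. Result reported as treated vs control tumor weight, T/C %.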
# Mus musculus [30] = test: Inhibition of sc implanted syngeneic colon 38 carcinoma by ip administration at 30 mg/kg on 1, 3, 5, 7, 9 days measured as inhibition ratio; assay type: functional; conditions: route intraperitoneal; in short: as §8
# Mus musculus [31] = test: Number of survivors out of 6 ip implanted P388 leukemia in mouse after iv administration of 16 mg/kg after 80 days
# Mus musculus [32] = test: Effect on ip implanted syngeneic B16 melanoma by ip administration of 20 mg/kg for 9 days measured as increase in mean life span; conditions: 216 h
# Mus musculus [33] = test: Effect on ip implanted syngeneic B16 melanoma by ip administration for 9 days at 5 mg/kg was measured as increase in mean life span; conditions: 216 h
# Mus musculus [34] = test: Effect on ip implanted syngeneic B16 melanoma by ip administration for 9 days at 10 mg/kg was measured as increase in mean life span; conditions: 216 h
# Mus musculus [35] = test: Effect on ip implanted syngeneic B16 melanoma by ip administration for 9 days at 2.5 mg/kg was measured as increase in mean life span; conditions: 216 h
# Mus musculus [36] = test: Antitumor activity against ip implanted P388 leukemia in mouse after iv administration of 8 mg/kg for 5 days expressed as increase in mean life span; conditions: 120 h
# Mus musculus [37] = test: Antitumor activity against ip implanted L1210 leukemia in mouse after iv administration of 8 mg/kg for 5 days expressed as increase in mean life span; conditions: 120 h
# Mus musculus [38] = test: Antitumor activity against ip implanted P388 leukemia in mouse after iv administration of 16 mg/kg for 5 days expressed as increase in mean life span; conditions: 120 h
# Mus musculus [39] = test: Antitumor activity against ip implanted L1210 leukemia in mouse after iv administration of 16 mg/kg for 5 days expressed as increase in mean life span; conditions: 120 h
# Mus musculus [40] = test: Antitumor activity against ip implanted syngeneic P388 leukemia in mouse after ip administration of 5 mg/kg for 5 days expressed as increase in mean life span; assay type: functional; conditions: 120 h, route intraperitoneal; in short: as §7
# Mus musculus [41] = test: Inhibition of sc implanted syngeneic colon 38 carcinoma by ip administration at 5 mg/kg on 1, 3, 5, 7, 9 days measured as inhibition ratio; assay type: functional; conditions: route subcutaneous; in short: as §8
smiles,measurement,setting,value
Cc1c2cc[n+]([C@@H]3O[C@H](CO)[C@H](O)[C@H]3O)cc2c(C)c2c1[nH]c1ccc(O)cc12.[Cl-],Cures,Mus musculus [1],2
same,Cures,Mus musculus [2],3
same,Cures,Mus musculus [3],5
same,Cures,Mus musculus [4],1
same,Cures,Mus musculus [5],1
same,ILS at 20 mg/kg,Mus musculus [6],> 318%
same,ILS at 40 mg/kg,Mus musculus [7],> 335%
same,ILS at 1.25 mg/kg,Mus musculus [8],55%
same,Cures,Mus musculus [9],2
same,Cures,Mus musculus [10],5
same,Cures,Mus musculus [11],3
same,Cures,Mus musculus [12],2
same,ILS at 10 mg/kg,Mus musculus [13],> 318%
same,ILS at 10 mg/kg,Mus musculus [14],> 272%
same,ILS at 20 mg/kg,Mus musculus [15],> 244%
same,ILS at 30 mg/kg,Mus musculus [16],> 682%
same,ILS at 40 mg/kg,Mus musculus [17],59%
same,ILS at 5 mg/kg,Mus musculus [18],73%
same,ILS at 1.25 mg/kg,Mus musculus [19],110%
same,ILS at 10 mg/kg,Mus musculus [20],> 376%
same,ILS at 20 mg/kg,Mus musculus [21],> 628%
same,ILS at 40 mg/kg,Mus musculus [22],112%
same,ILS at 5 mg/kg,Mus musculus [23],> 418%
same,Cures,Mus musculus [24],4
same,ILS at 20 mg/kg,Mus musculus [25],> 380%
same,ILS at 40 mg/kg,Mus musculus [26],> 501%
same,ILS at 5 mg/kg,Mus musculus [27],125%
same,ILS at 10 mg/kg,Mus musculus [28],69%
same,T/C,Mus musculus [29],36%
same,T/C,Mus musculus [30],2%
same,Cures,Mus musculus [31],2
same,ILS at 20 mg/kg,Mus musculus [32],52%
same,ILS at 5 mg/kg,Mus musculus [33],42%
same,ILS at 10 mg/kg,Mus musculus [34],64%
same,ILS at 2.5 mg/kg,Mus musculus [35],38%
same,ILS at 8 mg/kg,Mus musculus [36],122%
same,ILS at 8 mg/kg,Mus musculus [37],102%
same,ILS at 16 mg/kg,Mus musculus [38],> 417%
same,ILS at 16 mg/kg,Mus musculus [39],168%
CC(=O)[O-].Cc1c2cc[n+](C)cc2c(C)c2c1[nH]c1ccc(O)cc12 [ELLIPTINIUM ACETATE],ILS at 5 mg/kg,Mus musculus [18],48%
same,ILS at 5 mg/kg,Mus musculus [40],90%
same,T/C,Mus musculus [41],38%
same,ILS at 2.5 mg/kg,Mus musculus [35],35%
